# Source: ChEMBL document CHEMBL4689842, “EUbOPEN Chemogenomics Library wave 1” (2021)
# System: U2OS
# Experiment: Multiplex assay against U2OS
# Assay type: toxicity, cell-based
# Details: human
# Method in brief: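 With compound added, live cells were imaged on a CQ1 microscope at 37°C and 5% CO2; staining with Hoechst33342, BioTracker Green Microtubule Cytoskeleton Dye, MitoTracker Red and Annexin V Alexa Fluor 680 had been done at seeding. The CellPathfinder machine-learning gating scheme split cells into Hoechst high-intensity objects or normal cells, normal cells into healthy, pyknosed or fragmented nuclei, and pyknosed cells into mitotic or apoptotic. The tubulin, mitochondrial-mass and membrane-permeability phenotypes are per cents of healthy-nucleus cells.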
# [1] = 12 h, 1 µM, compound concentration 1 uM, replicate 1
# [2] = 12 h, 1 µM, compound concentration 1 uM, replicate 2
# [3] = 12 h, 10 µM, compound concentration 10 uM, replicate 1
# [4] = 12 h, 10 µM, compound concentration 10 uM, replicate 2
# [5] = 24 h, 1 µM, compound concentration 1 uM, replicate 1
# [6] = 24 h, 1 µM, compound concentration 1 uM, replicate 2
# [7] = 24 h, 10 µM, compound concentration 10 uM, replicate 1
# [8] = 24 h, 10 µM, compound concentration 10 uM, replicate 2
# [9] = 48 h, 1 µM, compound concentration 1 uM, replicate 1
# [10] = 48 h, 1 µM, compound concentration 1 uM, replicate 2
# [11] = 48 h, 10 µM, compound concentration 10 uM, replicate 1
# [12] = 48 h, 10 µM, compound concentration 10 uM, replicate 2
smiles,measurement,setting,value
CC(C)[C@H](CO)Nc1nc(Nc2cccc(Cl)c2)c2ncn(C(C)C)c2n1 [PURVALANOLA],Population Apoptotic (%),[1],58%
same,Population Fragmented Nuclei (%),[1],13%
same,Population Healthy Nuclei (%),[1],76%
same,Population Hoechst High Intensity Objects (%),[1],12%
same,Population Membrane Permeable-Phenotype (%),[1],1%
same,Population Mitochondria Different-Phenotype (%),[1],15%
same,Population Mitotic Cells (%),[1],41%
same,Population Normal (%),[1],87%
same,Population Pyknosed Nuclei (%),[1],10%
same,Population Tubulin-Different-Phenotype (%),[1],12%
same,Total Cell Count,[1],212
same,Population Apoptotic (%),[2],50%
same,Population Fragmented Nuclei (%),[2],8%
same,Population Healthy Nuclei (%),[2],88%
same,Population Hoechst High Intensity Objects (%),[2],10%
same,Population Membrane Permeable-Phenotype (%),[2],7%
same,Population Mitochondria Different-Phenotype (%),[2],21%
same,Population Mitotic Cells (%),[2],50%
same,Population Normal (%),[2],89%
same,Population Pyknosed Nuclei (%),[2],3%
same,Population Tubulin-Different-Phenotype (%),[2],15%
same,Total Cell Count,[2],111
same,Population Apoptotic (%),[3],68%
same,Population Fragmented Nuclei (%),[3],23%
same,Population Healthy Nuclei (%),[3],55%
same,Population Hoechst High Intensity Objects (%),[3],13%
same,Population Membrane Permeable-Phenotype (%),[3],39%
same,Population Mitochondria Different-Phenotype (%),[3],96%
same,Population Mitotic Cells (%),[3],32%
same,Population Normal (%),[3],86%
same,Population Pyknosed Nuclei (%),[3],21%
same,Population Tubulin-Different-Phenotype (%),[3],100%
same,Total Cell Count,[3],129
same,Population Apoptotic (%),[4],83%
same,Population Fragmented Nuclei (%),[4],13%
same,Population Healthy Nuclei (%),[4],79%
same,Population Hoechst High Intensity Objects (%),[4],7%
same,Population Membrane Permeable-Phenotype (%),[4],23%
same,Population Mitochondria Different-Phenotype (%),[4],95%
same,Population Mitotic Cells (%),[4],16%
same,Population Normal (%),[4],92%
same,Population Pyknosed Nuclei (%),[4],6%
same,Population Tubulin-Different-Phenotype (%),[4],98%
same,Total Cell Count,[4],66
same,Population Apoptotic (%),[5],36%
same,Population Fragmented Nuclei (%),[5],10%
same,Population Healthy Nuclei (%),[5],80%
same,Population Hoechst High Intensity Objects (%),[5],5%
same,Population Membrane Permeable-Phenotype (%),[5],3%
same,Population Mitochondria Different-Phenotype (%),[5],7%
same,Population Mitotic Cells (%),[5],63%
same,Population Normal (%),[5],94%
same,Population Tubulin-Different-Phenotype (%),[5],6%
same,Total Cell Count,[5],221
same,Population Apoptotic (%),[6],60%
same,Population Fragmented Nuclei (%),[6],8%
same,Population Healthy Nuclei (%),[6],83%
same,Population Hoechst High Intensity Objects (%),[6],6%
same,Population Membrane Permeable-Phenotype (%),[6],5%
same,Population Mitochondria Different-Phenotype (%),[6],23%
same,Population Mitotic Cells (%),[6],40%
same,Population Normal (%),[6],93%
same,Population Pyknosed Nuclei (%),[6],8%
same,Population Tubulin-Different-Phenotype (%),[6],9%
same,Total Cell Count,[6],157
same,Population Apoptotic (%),[7],67%
same,Population Fragmented Nuclei (%),[7],27%
same,Population Healthy Nuclei (%),[7],48%
same,Population Hoechst High Intensity Objects (%),[7],16%
same,Population Membrane Permeable-Phenotype (%),[7],55%
same,Population Mitochondria Different-Phenotype (%),[7],100%
same,Population Mitotic Cells (%),[7],32%
same,Population Normal (%),[7],83%
same,Population Pyknosed Nuclei (%),[7],24%
same,Population Tubulin-Different-Phenotype (%),[7],100%
same,Total Cell Count,[7],133
same,Population Apoptotic (%),[8],80%
same,Population Fragmented Nuclei (%),[8],16%
same,Population Healthy Nuclei (%),[8],65%
same,Population Hoechst High Intensity Objects (%),[8],8%
same,Population Membrane Permeable-Phenotype (%),[8],50%
same,Population Mitotic Cells (%),[8],20%
same,Population Normal (%),[8],91%
same,Population Pyknosed Nuclei (%),[8],17%
same,Total Cell Count,[8],66
same,Population Fragmented Nuclei (%),[9],12%
same,Population Healthy Nuclei (%),[9],82%
same,Population Hoechst High Intensity Objects (%),[9],4%
same,Population Membrane Permeable-Phenotype (%),[9],4%
same,Population Mitochondria Different-Phenotype (%),[9],14%
same,Population Normal (%),[9],95%
same,Population Pyknosed Nuclei (%),[9],5%
same,Population Tubulin-Different-Phenotype (%),[9],7%
same,Total Cell Count,[9],219
same,Population Apoptotic (%),[10],60%
same,Population Fragmented Nuclei (%),[10],4%
same,Population Healthy Nuclei (%),[10],84%
same,Population Hoechst High Intensity Objects (%),[10],5%
same,Population Membrane Permeable-Phenotype (%),[10],6%
same,Population Mitochondria Different-Phenotype (%),[10],25%
same,Population Mitotic Cells (%),[10],40%
same,Population Normal (%),[10],94%
same,Population Pyknosed Nuclei (%),[10],11%
same,Population Tubulin-Different-Phenotype (%),[10],10%
same,Total Cell Count,[10],168
same,Population Apoptotic (%),[11],77%
same,Population Fragmented Nuclei (%),[11],33%
same,Population Healthy Nuclei (%),[11],17%
same,Population Hoechst High Intensity Objects (%),[11],23%
same,Population Membrane Permeable-Phenotype (%),[11],64%
same,Population Mitochondria Different-Phenotype (%),[11],94%
same,Population Mitotic Cells (%),[11],22%
same,Population Normal (%),[11],76%
same,Population Pyknosed Nuclei (%),[11],49%
same,Population Tubulin-Different-Phenotype (%),[11],100%
same,Total Cell Count,[11],189
same,Population Apoptotic (%),[12],100%
same,Population Fragmented Nuclei (%),[12],16%
same,Population Healthy Nuclei (%),[12],62%
same,Population Hoechst High Intensity Objects (%),[12],18%
same,Population Membrane Permeable-Phenotype (%),[12],58%
same,Population Mitochondria Different-Phenotype (%),[12],87%
same,Population Mitotic Cells (%),[12],0%
same,Population Normal (%),[12],81%
same,Population Pyknosed Nuclei (%),[12],20%
same,Population Tubulin-Different-Phenotype (%),[12],93%
same,Total Cell Count,[12],94
